The values that follow come from PMC7770080 (Biochemical pharmacology, 2020).

One may read the IC50 as the point on the concentration scale where inhibition reaches its midpoint.

Where two headings read alike, the source gives them in different places.

The subject of data set [1] is C. difficile strain 630 spores. The data set is described as follows: Prevention of murine CDI after C. difficile spore challenge. The class given is in vivo, mice. To be noted: 50 mg/kg oral gavage, three doses; for Time to clinical endpoint: clinical endpoint > 6 on CDI severity scale; for CDI signs in spore-challenged mice: 10^8 CFU spores.
The nature of data set [2]: Fecal excretion of CamSA and mSA after oral CamSA in cpx and non-cpx mice. Type of data set: in vivo.
Data set [3] in a line: CamSA and mSA in liver, blood, kidney and chyme after oral CamSA. Type of data set: in vivo, mice. Conditions: for Highest concentration found in the liver: 50 mg/kg oral CamSA, calculated; for Amount recovered from chyme as fraction of total dosed CamSA: all five time points together; for Total administered CamSA recovered from feces, organs and chyme: semi-quantitative.
Data set [4] can be described thus: Interaction with cholestyramine resin in vitro and recovery from the resin. Type of data set: physicochemical. To be noted: for Binding to cholestyramine resin in vitro: 20 mg/ml cholestyramine, overnight, 37°C.
The subject of data set [5] is C. difficile spores. The data set is described as follows: In vitro C. difficile spore germination assay. Type of data set: cell-based, Clostridioides difficile.
Another data set addresses CYP3A4 (Homo sapiens, UniProt P08684). The data set is described as follows: Vivid CYP3A4 Green screening assay with P450 BACULOSOMES
Data set [6] relates to murine GI microbiota (feces). The data set is described as follows: Metabolism of CamSA by fecal microbiota. Type of data set: in vitro ADME, mice.
Data set [7] in a line: Effect of cholestyramine feed on CamSA in liver of cpx mice. The class given is in vivo. Conditions: 22 hours post-CamSA. Summed up:
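Cefoperazone-treated mice, individually housed, were fed chow with 4% w/w (n=3) or 0% w/w (n=4) cholestyramine from 24 h before test compound dosing until the end. At 22 h post-dose, livers with attached gallbladders were harvested, stored at −20 °C, then homogenised. Acetonitrile was added to precipitate protein, and samples were centrifuged and filtered (0.2 μm). Analysis was by RP-HPLC-MS on a PSDVB column with isocratic 40% ACN, 5 mM ammonium acetate, 0.1% formic acid.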

For data set [8], the system named is C. difficile spores. Conditions: in vitro and in vivo; cited from earlier work.
For data set [9], the system named is C. difficile. Conditions: cited from earlier work.
The subject of a further data set is Bifidobacterium longum. Conditions: 24 hours, pure culture; cited from earlier work.
In a further data set the test system is Lactobacillus gasseri. To be noted: 24 hours, pure culture; cited from earlier work.
The conditions of data set [10]: 24 hours, both conditions; cited from earlier work.
In a further data set the test system is Caco-2 monolayers. Conditions: cited from earlier work.
Data set [11] deals with C. difficile. Conditions: cited from earlier work. The source holds these as a separate data set.

Sequence of CYP3A4 (P08684 whole entry): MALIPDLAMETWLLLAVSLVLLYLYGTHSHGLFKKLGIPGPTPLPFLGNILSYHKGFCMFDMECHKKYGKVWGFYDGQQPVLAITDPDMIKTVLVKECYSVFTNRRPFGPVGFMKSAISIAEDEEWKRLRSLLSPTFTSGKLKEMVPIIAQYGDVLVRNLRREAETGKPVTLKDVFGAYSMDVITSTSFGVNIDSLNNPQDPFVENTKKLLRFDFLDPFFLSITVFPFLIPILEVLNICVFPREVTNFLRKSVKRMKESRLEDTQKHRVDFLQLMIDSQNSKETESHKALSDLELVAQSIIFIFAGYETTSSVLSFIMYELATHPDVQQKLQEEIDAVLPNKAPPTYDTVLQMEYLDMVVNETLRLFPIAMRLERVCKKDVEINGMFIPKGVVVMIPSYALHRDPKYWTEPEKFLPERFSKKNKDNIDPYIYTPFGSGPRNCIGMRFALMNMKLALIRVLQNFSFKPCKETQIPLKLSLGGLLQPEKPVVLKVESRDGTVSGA

For the compound `Nc1cccc(S(=O)(=O)O)c1` [mSA, metanilic acid], the “Time to clinical endpoint” value in [1] was ≤ 48 hours post-challenge. For the same compound, the Detection in feces entry in [2] (cpx mice, any time point) is “not observed”. In addition, the “Amount recovered from feces relative to CamSA from the same animals (higher)” value in data set [2] (non-cpx mice) was “approximately 40 fold”. Also, the “Time of first large peak in feces” value in data set [2] (non-cpx mice, after CamSA administration) was ≤ 12 h. In addition, the “Highest concentration found in the liver” value in [3] is reported as “approximately 20 μM”. In addition, in [3] (cpx mice), the Detection in kidney entry is recorded as “detected”. The Detection in blood entry in data set [3] (cpx mice, any time point) was “unable to detect”. In data set [3] (non-cpx mice), the “Amount recovered from chyme relative to amount recovered from feces” value is “about 85%”, the Detection in blood result is “only detected in blood at the 22-hour time point” and the Detection in kidney result is “only detected in kidney at the 12-hour time point”. The “Amount recovered from chyme as fraction of total dosed CamSA” value in data set [3] (non-cpx mice, detected as mSA) is 13%. For the same compound, the “Binding to cholestyramine resin in vitro” value in data set [4] is “bound completely”. For the same compound, in data set [4] (stripping under strong acidic conditions), the “Reversibility of binding to cholestyramine” value is “irreversible”. In addition, the “Effect on C. difficile spore germination in vitro” value in the data set on C. difficile spores [5] is “neither induced nor inhibited”. The same compound had an IC50 against CYP3A4 of 17.5 ± 1.1 mM.
Regarding `C[C@H](CCC(=O)Nc1cccc(S(=O)(=O)O)c1)[C@H]1CC[C@H]2[C@@H]3CC[C@@H]4C[C@H](O)CC[C@]4(C)[C@H]3C[C@H](O)[C@]12C` [7-deoxy-CamSA], the “CDI signs in spore-challenged mice” value in [1] was “only moderate CDI signs”.
Consider `C[C@H](CCC(=O)Nc1cccc(S(=O)(=O)O)c1)[C@H]1CC[C@H]2[C@@H]3[C@H](O)C[C@@H]4C[C@H](O)CC[C@]4(C)[C@H]3CC[C@]12C` [12-deoxy-CamSA], for which, in [1], the CDI severity score is > 6 and the “Time to clinical endpoint” value is listed as 48 hours post-challenge.
As for `C[C@H](CCC(=O)[O-])[C@H]1CC[C@H]2[C@@H]3[C@H](O)C[C@@H]4C[C@H](O)CC[C@]4(C)[C@H]3C[C@H](O)[C@]12C.[Na+]` [cholate, Sodium cholate, reference compound], the “Time to clinical endpoint” value in [1] is ≤ 48 hours post-challenge. In addition, in the data set on C. difficile spores [5], the “Effect on C. difficile spore germination in vitro” value was “could stimulate spore germination”.
As for `C[C@H](CCC(=O)Nc1cccc(S(=O)(=O)O)c1)[C@H]1CC[C@H]2[C@@H]3[C@H](O)C[C@@H]4C[C@H](O)CC[C@]4(C)[C@H]3C[C@H](O)[C@]12C` [CamSA], the “Hydrolysis of CamSA to cholate and mSA” value in [6] (GI microbiota of mice not treated with antibiotics) is recorded as “slowly hydrolyzed”. In data set [6] (feces collected one week after last antibiotic dose, data not shown), the “Degradation of CamSA by recovered microbiota” value is on record as “degraded CamSA at a similar rate as feces from animals that had never received antibiotics”. Moreover, the “CDI signs in spore-challenged mice” value in [1] is reported as “little to no signs of CDI”. Moreover, the “Retention of intact compound in the animal” value in data set [2] (antibiotic-treated mouse) is recorded as 7 days post-administration. For the same compound, in data set [2] (cpx mice), the “Start of CamSA excretion in feces” value is reported as “around 6 hours post-administration” and the “Time of second fecal excretion maximum” value is 32 hours post-administration. Moreover, the “Fraction of total dosed CamSA recovered from feces” value in [2] (cpx mice, 50 mg/kg oral, over a week) is recorded as “approximately 30%”. In data set [2] (non-cpx mice), the Detection in feces entry was “low levels of intact CamSA” and the “Maximum amount recovered from feces at a single time point relative to cpx mice” value is “four-fold lower”. The “Fraction of total dosed drug recovered from feces, mSA plus CamSA” value in [2] (non-cpx mice, 50 mg/kg oral, over a week) is given as “approximately 15%”. The “Highest concentration found in the liver” value in data set [3] is “approximately 140 μM”. Also, in data set [3] (cpx animals), the “Total administered CamSA recovered from feces, organs and chyme” value is on record as “approximately 40%”. In [3] (cpx mice), the Detection in kidney result is reported as “negligible amounts”, the “Total amount recovered from liver relative to feces (less)” value is recorded as “approximately 10 fold” and the “Amount recovered from chyme as fraction of total dosed CamSA” value is listed as 10%. In addition, the Detection in blood result in data set [3] (cpx mice, any time point) is recorded as “unable to detect”. Also, in data set [3] (cpx mice, one animal per time point), the “Time of peak hepatic concentration” value was found to be 22 h. For the same compound, in data set [3] (mouse, in vivo), the “CamSA and mSA recovered from chyme relative to blood (higher)” value was found to be 300 fold; the “CamSA and mSA recovered from chyme relative to other organs (higher)” value is “at least 10 fold”. Moreover, in [3] (non-cpx animals), the “Total administered CamSA recovered from feces, organs and chyme” value is on record as ~25%. In data set [3] (non-cpx mice), the Detection in blood result is given as “not detected”; the “Total combined CamSA and mSA recovered from liver relative to feces (less)” value was “approximately 10 fold”. The “Binding to cholestyramine resin in vitro” value in [4] is listed as “nearly complete sequestration”. Moreover, the “Recovery from cholestyramine resin” value in [4] (0.5 N aqueous HCl, absence of feces) was “less than 1%”. Further, in data set [4] (0.5 N ethanolic HCl, absence of feces), the “Recovery from cholestyramine resin” value is given as “up to 75%”. For the same compound, the “Recovery from cholestyramine resin” value in [4] (0.5 N ethanolic HCl, presence of fecal matter) was “less than 10%”. Besides, in [7] (0% cholestyramine feed), the Detection in liver entry is given as “detected CamSA from liver samples from three of the four mice”. For the same compound, the Detection in liver result in data set [7] (4% cholestyramine feed) is reported as “unable to detect”. Also, the “Effect on taurocholate-mediated C. difficile spore germination” value with C. difficile spores [8] is listed as “potent inhibitor”. For the same compound, in the data set on C. difficile [9] (CamSA alone), the “Effect on mean time of death of infected animals” value is “double the mean time of death” and the “Prevention of CDI onset” value is “unable to prevent the onset of CDI”. Moreover, the “Hamsters protected, no CDI symptoms a month post-challenge” value with C. difficile [9] (CamSA with sub-clinical doses of vancomycin) is listed as 70%. For the same compound, in the data set on Bifidobacterium longum, the CamSA hydrolyzed entry is listed as “approximately 80%”. In the data set with Lactobacillus gasseri, the CamSA hydrolyzed result is on record as “approximately 80%”. The “Degradation in artificial gastric or intestinal juices” value in [10] was “no CamSA degradation was observed”. For the same compound, the Intestinal permeability result in the data set on Caco-2 monolayers is listed as “limited intestinal permeability”. For the same compound, the Acute toxicity entry with C. difficile [11] (CamSA-treated mice) is recorded as “did not indicate any signs of acute toxicity or damage to GI tissue”. Besides, the “Prevention of CDI symptoms” value with C. difficile [11] (single 50 mg/kg dose) is on record as “completely prevent CDI symptoms”. In addition, the IC50 at CYP3A4 (read-out: IC50 on CYP3A4 activity, assuming inhibition of CYP3A4, triplicate) is 0.62 ± 0.11 mM.
